Tests used:
[1] = Cytotoxicity against human THLE3 cells assessed as reduction in cell viability after 48 hrs by Alamar Blue reporter assay; conditions: 48 h
Enterobacter cloacae = experiment: Antibacterial activity against Enterobacter cloacae subsp. cloacae ATCC 13047 after 24 hrs by bacterial proliferation assay; type: functional, organism-based; conditions: subsp. cloacae ATCC 13047, 24 h
In short: (§1)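 Bacterial growth inhibition in liquid culture. The highest concentration tested was 100 µM. The mean was back-calculated from the average log value. Values above the top concentration were set 0.1 log unit higher.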

[2] = Inhibition of refolded MDH (unknown origin) preincubated with Escherichia coli GroEL/GroES for 45 mins in absence of compound followed by compound addition and measured for 20 to 35 mins by spectrometric analysis
[3] = biological target: T1, Thiosulfate sulfurtransferase (Homo sapiens, UniProt Q16762); experiment: Inhibition of refolded rhodanese (unknown origin) preincubated with Escherichia coli GroEL/GroES for 60 mins in absence of compound followed by compound addition by spectrometric analysis
T1 sequence (Q16762 whole entry): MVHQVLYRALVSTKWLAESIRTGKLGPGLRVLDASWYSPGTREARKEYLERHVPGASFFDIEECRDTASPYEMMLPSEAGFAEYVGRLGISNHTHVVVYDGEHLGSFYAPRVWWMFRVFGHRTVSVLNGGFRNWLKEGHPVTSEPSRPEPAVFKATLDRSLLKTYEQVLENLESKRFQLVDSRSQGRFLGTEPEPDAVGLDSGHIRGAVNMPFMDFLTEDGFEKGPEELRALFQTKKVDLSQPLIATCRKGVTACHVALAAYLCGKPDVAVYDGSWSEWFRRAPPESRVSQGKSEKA

Staphylococcus aureus [4] = experiment: Ratio of EC50 for bactericidal activity against Staphylococcus aureus Rosenbach ATCC 25923 in biofilms to EC50 for planktonic growth of Staphylococcus aureus Rosenbach ATCC 25923; type: functional
Klebsiella pneumoniae = experiment: Antibacterial activity against Klebsiella pneumoniae ATCC 13883 after 6 to 8 hrs by bacterial proliferation assay; type: functional, organism-based; in short: as §1
E. coli GroEL/ES [5] = biological target: T2, E. coli GroEL/ES (Escherichia coli, UniProt P0A6F5); experiment: Inhibition of Escherichia coli GroEL expressed in Escherichia coli DH5alpha/Escherichia coli GroES expressed in Escherichia coli BL21 (DE3) assessed as reduction in GroEL/GroES-mediated denatured rhodanese refolding after 45 mins by spectrometric analysis
In short: (§2)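 Uses E. coli GroEL/ES with a denatured MDH or rhodanese reporter. GroEL first forms a binary complex with the denatured reporter. Refolding is started by adding ATP and GroES, then reporter enzyme activity is read. DMSO is the negative control. IC50 values from replicate curves are log-averaged after ROUT outlier screening.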

HEK293 = experiment: Cytotoxicity against HEK293 cells assessed as reduction in cell viability after 48 hrs by Alamar Blue reporter assay; conditions: human, hek293, 48 h
Pseudomonas aeruginosa = experiment: Antibacterial activity against Pseudomonas aeruginosa ATCC 10145 after 24 hrs by bacterial proliferation assay; type: functional, organism-based; conditions: ATCC 10145, 24 h; in short: as §1
Staphylococcus aureus [6] = experiment: Antibacterial activity against Staphylococcus aureus ATCC 25923 after 6 to 8 hrs by bacterial proliferation assay; type: functional, organism-based
Staphylococcus aureus [7] = experiment: Antibacterial activity against methicillin-resistant Staphylococcus aureus ATCC BAA-44 after 6 to 8 hrs by bacterial proliferation assay; type: functional, organism-based; conditions: Staphylococcus aureus, ATCC BAA-44
E. coli GroEL/ES [8] = biological target: T2, E. coli GroEL/ES; experiment: Inhibition of Escherichia coli GroEL expressed in Escherichia coli DH5alpha/Escherichia coli GroES expressed in Escherichia coli BL21 (DE3) assessed as reduction in GroEL/GroES-mediated denatured MDH refolding after 20 to 40 mins by spectrometric analysis; in short: as §2
Acinetobacter baumannii = experiment: Antibacterial activity against Acinetobacter baumannii ATCC 19606 after 24 hrs by bacterial proliferation assay; type: functional, organism-based; conditions: ATCC 19606 = CIP 70.34 = JCM 6841, 24 h; in short: as §1
Enterococcus faecium = experiment: Antibacterial activity against Enterococcus faecium ATCC 19434 after 24 hrs by bacterial proliferation assay; type: functional, organism-based; conditions: ATCC 19434, 24 h
Staphylococcus aureus [9] = experiment: Bactericidal activity against planktonic growth of Staphylococcus aureus Rosenbach ATCC 25923 preincubated for 24 hrs followed by compound wash out and measured after 24 hrs; type: functional, organism-based
Staphylococcus aureus [10] = experiment: Bactericidal activity against Staphylococcus aureus Rosenbach ATCC 25923 in biofilms preincubated for 24 hrs followed by compound wash out and measured after 24 hrs; type: functional, organism-based
In short: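 ATCC 25923 preculture (TSB + 0.5% glucose, OD600 0.01) grown stagnant 24 h at 37°C to form biofilm, without compound. Wells washed 3× with PBS, then fresh TSB added with compound (100 µM–46 nM, 3-fold, DMSO) for 24 h at 37°C. Washed again, then recovered in fresh TSB 24 h at 37°C.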

Staphylococcus aureus [11] = experiment: Antibiofilm activity against Staphylococcus aureus Rosenbach ATCC 25923 after 24 hrs by crystal-violet based UV-Vis spectroscopy; type: functional, organism-based; conditions: Rosenbach ATCC 25923, 24 h
In short: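 ATCC 25923 colony grown overnight in TSB at 37°C with shaking, precultured 1 h in TSB + 0.5% glucose, then diluted to OD600 0.01. Incubated stagnant at 37°C for 24 h with compound (100 µM–46 nM, 3-fold, DMSO), alongside bacteria-free baseline plates. Wells washed, crystal violet stained 15 min, developed in MeOH:AcOH:H2O, A595.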

[12] = Therapeutic index, ratio of CC50 for HEK293 cells to EC50 for methicillin-resistant Staphylococcus aureus ATCC BAA-44; type: toxicity; conditions: human, read-out: Ratio CC50/EC50
In short: (§3)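 Ratio of human-cell CC50 to MRSA (ATCC BAA-44) EC50. […] EC50 comes from inhibition of MRSA proliferation in liquid culture. Replicate values were log-transformed, screened for outliers (ROUT, Q 10%), then averaged and back-calculated. Values above 100 µM were entered as 126 µM.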

[13] = Therapeutic index, ratio of CC50 for human THLE3 cells to EC50 for methicillin-resistant Staphylococcus aureus ATCC BAA-44; type: toxicity; conditions: read-out: Ratio CC50/EC50; in short: as §3
HSP60/HSP10 = HSP60/HSP10 (Homo sapiens, UniProt P10809); experiment: Inhibition of human N-terminal octa-His-tagged HSP60 expressed in Escherichia coli Rosetta(DE3) pLysS/human HSP10 expressed in Escherichia coli Rosetta(DE3) assessed as reduction in HSP60/HSP10-mediated denatured MDH refolding after 40 to 60 mins by spectrometric analysis
In short: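 Human HSP60/10 refolding of denatured MDH, run the same way as the GroEL/ES-dMDH assay. A binary complex of chaperonin and denatured MDH is formed, and refolding is started with ATP and HSP10. MDH activity is the read-out. DMSO is the negative control. IC50 values from replicate curves are log-averaged after ROUT outlier screening.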

T2 sequence (P0A6F5 whole entry, looked up): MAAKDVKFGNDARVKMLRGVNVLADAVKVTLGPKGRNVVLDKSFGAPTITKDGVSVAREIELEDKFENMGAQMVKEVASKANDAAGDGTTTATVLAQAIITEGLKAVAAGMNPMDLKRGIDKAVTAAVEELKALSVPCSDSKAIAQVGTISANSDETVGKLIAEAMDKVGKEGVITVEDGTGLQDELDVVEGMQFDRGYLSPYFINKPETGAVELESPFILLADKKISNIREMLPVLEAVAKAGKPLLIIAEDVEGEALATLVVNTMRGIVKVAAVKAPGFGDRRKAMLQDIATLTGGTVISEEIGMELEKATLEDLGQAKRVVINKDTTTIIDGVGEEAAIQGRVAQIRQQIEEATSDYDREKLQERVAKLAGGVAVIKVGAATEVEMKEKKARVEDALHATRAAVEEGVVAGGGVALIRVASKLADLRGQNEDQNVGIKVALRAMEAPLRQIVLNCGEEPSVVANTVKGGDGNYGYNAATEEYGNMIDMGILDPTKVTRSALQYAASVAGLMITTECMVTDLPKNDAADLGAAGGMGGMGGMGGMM
Chain of HSP60/HSP10 (P10809 whole entry): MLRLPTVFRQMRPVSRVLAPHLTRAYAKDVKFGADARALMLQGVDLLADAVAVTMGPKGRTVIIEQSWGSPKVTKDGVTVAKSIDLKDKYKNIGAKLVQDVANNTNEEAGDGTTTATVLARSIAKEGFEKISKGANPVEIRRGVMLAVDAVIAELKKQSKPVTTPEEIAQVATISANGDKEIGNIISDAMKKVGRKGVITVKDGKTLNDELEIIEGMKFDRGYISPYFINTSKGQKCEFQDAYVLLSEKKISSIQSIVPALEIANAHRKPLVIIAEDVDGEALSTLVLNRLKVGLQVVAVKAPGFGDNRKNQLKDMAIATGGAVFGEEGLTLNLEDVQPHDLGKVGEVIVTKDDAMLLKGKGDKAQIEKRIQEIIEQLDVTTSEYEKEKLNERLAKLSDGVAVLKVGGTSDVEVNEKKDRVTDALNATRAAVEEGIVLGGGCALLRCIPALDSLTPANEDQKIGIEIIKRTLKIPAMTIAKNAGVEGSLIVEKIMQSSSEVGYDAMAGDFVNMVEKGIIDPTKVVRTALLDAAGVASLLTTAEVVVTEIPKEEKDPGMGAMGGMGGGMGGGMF
Chain of HSP60/HSP10 (P61604 whole entry, further chain): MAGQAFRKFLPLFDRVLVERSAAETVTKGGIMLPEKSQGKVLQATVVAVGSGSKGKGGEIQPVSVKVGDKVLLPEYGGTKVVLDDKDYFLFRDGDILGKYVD

Compound	CC50 [1]	EC50 (Enterobacter cloacae)	IC50 [2]	IC50 [3]	Ratio EC50 (Staphylococcus aureus [4])	EC50 (Klebsiella pneumoniae)	IC50 (E. coli GroEL/ES [5])	CC50 (HEK293)	EC50 (Pseudomonas aeruginosa)	EC50 (Staphylococcus aureus [6])	EC50 (Staphylococcus aureus [7])	IC50 (E. coli GroEL/ES [8])	EC50 (Acinetobacter baumannii)	EC50 (Enterococcus faecium)	EC50 (Staphylococcus aureus [9])	EC50 (Staphylococcus aureus [10])	EC50 (Staphylococcus aureus [11])	selectivity ratio [12]	selectivity ratio [13]	IC50 (HSP60/HSP10)
O=C(Nc1ccc(Sc2nc3ccccc3s2)c(Cl)c1)c1cccc(Br)c1O	19 µM	> 100 µM	> 63 µM	> 100 µM	5 - 15	> 100 µM	3.8 µM	64 µM	> 100 µM	0.45 µM	0.71 µM	9.5 µM	2.9 µM	24 µM	0.45 µM	5.6 µM	1 µM	–	–	–
O=C(Nc1ccccc1)c1cc(Br)cc(Br)c1O [METABROMSALAN]	25 µM	> 100 µM	51 µM	> 100 µM	–	> 100 µM	> 100 µM	34 µM	> 100 µM	1.2 µM	2 µM	61 µM	> 100 µM	> 100 µM	–	–	–	> 50	> 50	–
O=C(Nc1cccc(Cl)c1)c1cc(Br)cc(Br)c1O	9.2 µM	78 µM	27 µM	> 100 µM	–	95 µM	47 µM	18 µM	> 100 µM	0.66 µM	1.1 µM	24 µM	46 µM	73 µM	–	–	–	> 50	> 50	–
CN[C@H](CC(C)C)C(=O)N[C@H]1C(=O)N[C@@H](CC(N)=O)C(=O)N[C@H]2C(=O)N[C@H]3C(=O)N[C@H](C(=O)N[C@H](C(=O)O)c4cc(O)cc(O)c4-c4cc3ccc4O)[C@H](O)c3ccc(c(Cl)c3)Oc3cc2cc(c3O[C@@H]2O[C@H](CO)[C@@H](O)[C@H](O)[C@H]2O[C@H]2C[C@](C)(N)[C@H](O)[C@H](C)O2)Oc2ccc(cc2Cl)[C@H]1O [VANCOMYCIN]	> 100 µM	> 100 µM	> 63 µM	> 100 µM	–	> 100 µM	> 100 µM	> 100 µM	> 100 µM	0.67 µM	0.52 µM	> 100 µM	> 100 µM	0.6 µM	0.67 µM	> 100 µM	0.54 µM	–	–	> 100 µM
COc1c(Br)cc(Br)cc1C(=O)Nc1cccc(Cl)c1	> 100 µM	> 100 µM	> 63 µM	> 100 µM	–	> 100 µM	> 100 µM	> 100 µM	> 100 µM	46 µM	> 100 µM	> 100 µM	> 100 µM	> 100 µM	–	–	–	–	–	> 100 µM
O=C(Nc1cccc(Cl)c1)c1ccccc1O	16 µM	> 100 µM	> 63 µM	> 100 µM	–	> 100 µM	> 100 µM	37 µM	> 100 µM	3.1 µM	4.2 µM	> 100 µM	> 100 µM	> 100 µM	–	–	–	–	–	> 100 µM
COc1c(Br)cc(Br)cc1C(=O)Nc1ccc(Sc2nc3ccccc3s2)cc1	> 100 µM	> 100 µM	> 63 µM	> 100 µM	–	> 100 µM	> 100 µM	> 100 µM	> 100 µM	> 100 µM	> 100 µM	> 100 µM	> 100 µM	> 100 µM	–	–	–	–	–	> 100 µM
O=C(Nc1ccc(Sc2nc3ccccc3s2)cc1)c1ccccc1O	33 µM	> 100 µM	> 63 µM	> 100 µM	5 - 15	> 100 µM	87 µM	74 µM	> 100 µM	0.2 µM	0.41 µM	40 µM	> 100 µM	67 µM	0.2 µM	2 µM	0.91 µM	–	–	> 100 µM
